Columns and labels:
[1] = molecular target: T1, Poly [ADP-ribose] polymerase 1 (Homo sapiens, UniProt P09874); assay: Inhibition of recombinant human PARP1 expressed in Escherichia coli BL21(DE3) using sheared DNA as substrate measured after 1 hr in presence of NAD+
[2] = molecular target: T1, Poly [ADP-ribose] polymerase 1; assay: Inhibition of recombinant human PARP1 expressed in Escherichia coli BL21(DE3) using histone as substrate measured after 1 hr in presence of biotinylated NAD+ by ELISA
[3] = molecular target: Poly [ADP-ribose] polymerase 2 (Homo sapiens, UniProt Q9UGN5); assay: Inhibition of recombinant human PARP2 expressed in Escherichia coli BL21(DE3) using histone as substrate measured after 1 hr in presence of biotinylated NAD+ by ELISA
In short: (§1)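 Human recombinant PARP2 (and PARP1) expressed and purified, inhibition measured by ELISA, with AZD2281 as positive control. IC50 from concentration–response fitting.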

Homo sapiens = organism: Homo sapiens; assay: Selectivity ratio of IC50 for recombinant human PARP2 to IC50 for recombinant human PARP1; in short: as §1
[4] = molecular target: T1, Poly [ADP-ribose] polymerase 1; assay: Inhibition of PARP1 in human MX1 cells assessed as potentiation of temozolomide-induced cytotoxicity at 10 uM after 72 hrs by MTT assay relative to temozolomide alone; assay type: cell-based
In short: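 MX-1 cells seeded at 2000/well and exposed for 72 h to TMZ (0–0.5 mmol/L) with or without PARP inhibitor fixed at 10 μmol/L. Survival read by MTT. PF50 = IC50 of TMZ alone / IC50 of TMZ + inhibitor.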

MX1 [5] = assay: Anti-tumor activity against human MX1 cells xenografted in BALB/c mouse assessed as tumor weight at 50 mg/kg, po administered once daily via gavage for 5 days measured after 11 days (reference value: 4.09 +/- 0.64 g); assay type: functional
In short: (§2)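 Female athymic BALB/c nude mice, 8–10 weeks old, implanted s.c. with 1×10^6 MX-1 cells in 0.1 mL PBS. Day 6: grouped at 6/group, tumors 100–300 mm³. Oral gavage once daily. TMZ 50 mg/kg/day for 5 days; single-agent test compound 50 mg/kg/day for 10 days; combinations both orally for 5 days. Body weight and tumor volume measured twice weekly; euthanized day 11.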

MX1 [6] = assay: Anti-tumor activity against human MX1 cells xenografted in BALB/c mouse assessed as tumor growth inhibition at 50 mg/kg, po administered once daily via gavage for 5 days measured after 11 days relative to control; assay type: functional; in short: as §2
Mus musculus = assay: Toxicity in BALB/c mouse assessed as change in body weight at 50 mg/kg, po administered once daily via gavage for 5 days measured twice every week up to 11 days (reference value: 5.32 g); assay type: organism-based; details: in vivo; in short: as §2

T1 sequence (P09874 whole entry): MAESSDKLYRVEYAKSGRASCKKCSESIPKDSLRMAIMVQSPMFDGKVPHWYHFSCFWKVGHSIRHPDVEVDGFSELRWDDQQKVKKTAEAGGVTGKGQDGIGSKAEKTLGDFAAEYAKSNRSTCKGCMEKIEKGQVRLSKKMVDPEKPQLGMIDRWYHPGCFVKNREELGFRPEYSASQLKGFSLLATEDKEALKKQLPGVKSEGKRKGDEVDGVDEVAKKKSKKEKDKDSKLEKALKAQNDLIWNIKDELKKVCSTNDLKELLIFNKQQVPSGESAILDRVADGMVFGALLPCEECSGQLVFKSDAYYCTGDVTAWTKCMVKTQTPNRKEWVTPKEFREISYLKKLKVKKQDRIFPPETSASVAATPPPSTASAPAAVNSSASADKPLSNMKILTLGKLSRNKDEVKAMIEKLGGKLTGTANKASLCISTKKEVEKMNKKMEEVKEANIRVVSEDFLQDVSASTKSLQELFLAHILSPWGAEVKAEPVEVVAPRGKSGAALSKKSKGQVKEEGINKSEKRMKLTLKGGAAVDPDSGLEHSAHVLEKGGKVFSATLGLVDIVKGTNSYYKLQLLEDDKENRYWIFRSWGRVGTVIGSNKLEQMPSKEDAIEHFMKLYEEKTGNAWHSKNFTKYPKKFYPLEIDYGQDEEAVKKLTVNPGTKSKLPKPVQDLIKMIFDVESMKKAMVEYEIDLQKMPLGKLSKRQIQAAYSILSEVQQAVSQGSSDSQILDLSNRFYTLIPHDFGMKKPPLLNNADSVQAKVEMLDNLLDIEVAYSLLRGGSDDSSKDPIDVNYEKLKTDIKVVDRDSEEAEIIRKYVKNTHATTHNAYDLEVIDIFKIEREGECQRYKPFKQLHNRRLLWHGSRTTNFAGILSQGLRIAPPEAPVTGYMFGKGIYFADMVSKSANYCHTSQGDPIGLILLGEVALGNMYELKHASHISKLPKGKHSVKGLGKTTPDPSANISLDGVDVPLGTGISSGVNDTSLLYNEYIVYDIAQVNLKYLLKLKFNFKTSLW
Chain of Poly [ADP-ribose] polymerase 2 (Q9UGN5 whole entry): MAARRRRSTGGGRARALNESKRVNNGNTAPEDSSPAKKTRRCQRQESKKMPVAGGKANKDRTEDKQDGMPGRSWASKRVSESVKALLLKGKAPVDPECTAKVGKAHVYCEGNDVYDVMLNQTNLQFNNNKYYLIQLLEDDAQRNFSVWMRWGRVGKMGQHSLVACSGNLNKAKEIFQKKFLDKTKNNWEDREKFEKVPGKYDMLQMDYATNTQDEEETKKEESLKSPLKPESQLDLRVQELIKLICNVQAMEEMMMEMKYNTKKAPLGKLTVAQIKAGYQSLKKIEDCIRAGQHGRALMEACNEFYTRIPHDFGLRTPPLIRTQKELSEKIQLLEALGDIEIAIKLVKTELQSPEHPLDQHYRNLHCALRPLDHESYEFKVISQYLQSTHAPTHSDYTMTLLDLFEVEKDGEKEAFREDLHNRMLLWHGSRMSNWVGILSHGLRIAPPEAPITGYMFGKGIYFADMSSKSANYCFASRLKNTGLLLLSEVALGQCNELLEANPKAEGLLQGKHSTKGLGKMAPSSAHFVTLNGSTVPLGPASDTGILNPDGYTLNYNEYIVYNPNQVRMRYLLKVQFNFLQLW

| Structure (SMILES) | IC50 [2] [nM] | further results |
| --- | --- | --- |
| NC(=O)c1cccc2[nH]c(C(=O)NC3CCCNC3)nc12 (configuration not stated) |  | IC50 [1]: 199 nM |
| NC(=O)c1cccc2[nH]c(C(=O)NC3CCN(C4CCCCC4)CC3)nc12 | 311 |  |
| CCC(CC)N1CCN(C(=O)c2nc3c(C(N)=O)cc(F)cc3[nH]2)CC1=O | 88 |  |
| NC(=O)c1cc(F)cc2[nH]c(C(=O)N3CCC(N)C3)nc12 (configuration not stated) | 12 | IC50 [3]: 19 nM; Ratio IC50 (Homo sapiens): < 10; PF50 [4]: 1.07 |
| CC[C@@H]1CN(C(=O)c2nc3c(C(N)=O)cccc3[nH]2)CCN1C(=O)OC(C)(C)C | > 100 |  |
| NC(=O)c1cccc2[nH]c(C(=O)NC3CCN(C4CCCCC4)C3)nc12 (configuration not stated) |  | IC50 [1]: > 1000 nM |
| NC(=O)c1cccc2[nH]c(C(=O)N3C[C@H]4CCCN[C@H]4C3)nc12 | 116 |  |
| CC(C)(C)OC(=O)N1CCC(N2CCC(NC(=O)c3nc4c(C(N)=O)cccc4[nH]3)CC2)CC1 | 868 |  |
| CC(C)(C)OC(=O)NC1CCN(C(=O)c2nc3c(C(N)=O)cc(F)cc3[nH]2)CC1 | 80 |  |
| CC[C@H]1CN(C(=O)c2nc3c(C(N)=O)cccc3[nH]2)CCN1C(=O)OC(C)(C)C | 100 |  |
| NC(=O)c1cccc2[nH]c(C(=O)N3CCC(N)C3)nc12 (configuration not stated) | 15 | IC50 [3]: 48 nM; Ratio IC50 (Homo sapiens): < 10; PF50 [4]: 1.98 |
| CCCNC1CCN(C(=O)c2nc3c(C(N)=O)cccc3[nH]2)C1 (configuration not stated) | 79 | IC50 [3]: 75 nM; Ratio IC50 (Homo sapiens): < 10; PF50 [4]: 1.54 |
| NC(=O)c1cccc2[nH]c(C(=O)NC3CCNC3)nc12 (configuration not stated) |  | IC50 [1]: 343 nM |
| CC(C)(C)OC(=O)N1CCC(NC2CCN(C(=O)c3nc4c(C(N)=O)cccc4[nH]3)CC2)CC1 | 250 |  |
| NC(=O)c1cccc2[nH]c(C(=O)N3CCC(NC4CCCCC4)C3)nc12 (configuration not stated) | 75 | IC50 [3]: 91 nM; Ratio IC50 (Homo sapiens): < 10; PF50 [4]: 4.17 |
| CCC(=O)N1CCN(C(=O)c2nc3c(C(N)=O)cccc3[nH]2)CC1 | > 100 |  |
| NC(=O)c1cccc2[nH]c(C(=O)N3CCC(NC4CCCCC4)CC3)nc12 | 70 |  |
| NC(=O)c1cc(F)cc2[nH]c(C(=O)N3CCC(NC4CCCCC4)C3)nc12 (configuration not stated) | 37 | IC50 [3]: 38 nM; Ratio IC50 (Homo sapiens): < 10; PF50 [4]: 1.71 |
| CCN1CCC(NC(=O)c2nc3c(C(N)=O)cccc3[nH]2)CC1 | 40 |  |

| Structure (SMILES) | IC50 [2] [nM] | further results |
| --- | --- | --- |
| NC(=O)c1cccc2[nH]c(C(=O)NC3CCN(CC(F)(F)F)CC3)nc12 | 34 | IC50 [3]: 100 nM; Ratio IC50 (Homo sapiens): < 10; PF50 [4]: 0.93 |
| NC(=O)c1cccc2[nH]c(C(=O)N3CCC(N)CC3)nc12 | 29 | IC50 [3]: 73 nM; Ratio IC50 (Homo sapiens): < 10; PF50 [4]: 1.99 |
| CC(C)CCN1CCCC(NC(=O)c2nc3c(C(N)=O)cccc3[nH]2)C1 (configuration not stated) |  | IC50 [1]: 708 nM |
| CC(C)(C)OC(=O)N1CCN(C(=O)c2nc3c(C(N)=O)cccc3[nH]2)CC1 | 152 |  |
| CC(C)(C)OC(=O)N1CCC(NC2CCN(C(=O)c3nc4c(C(N)=O)cccc4[nH]3)C2)CC1 (configuration not stated) | 1190 |  |
| NC(=O)c1cccc2[nH]c(C(=O)NC3CCCN(C4CCCCC4)C3)nc12 (configuration not stated) |  | IC50 [1]: 382 nM |
| NC(=O)c1cccc2[nH]c(C(=O)N3CCC(NC4CCNCC4)C3)nc12 (configuration not stated) | 60 |  |
| CC[C@@H]1CN(C(=O)c2nc3c(C(N)=O)cccc3[nH]2)CCN1 | > 100 |  |
| CC(C)(C)OC(=O)N1CCC(N2CCCC(NC(=O)c3nc4c(C(N)=O)cccc4[nH]3)C2)CC1 (configuration not stated) |  | IC50 [1]: 818 nM |
| NC(=O)c1cccc2[nH]c(C(=O)NC3CCN(C(=O)C(F)(F)F)CC3)nc12 | 83 |  |
| NC(=O)c1cccc2[nH]c(C(=O)N3CCNCC3)nc12 | 42 |  |
| CC(C)(C)OC(=O)N1CCC(NC(=O)c2nc3c(C(N)=O)cccc3[nH]2)CC1 | 644 |  |
| CC(C)N1CCC(NC(=O)c2nc3c(C(N)=O)cccc3[nH]2)CC1 | 64 |  |
| CC(C)CCN1CCC(NC(=O)c2nc3c(C(N)=O)cccc3[nH]2)CC1 | 111 |  |
| NC(=O)c1cc(F)cc2[nH]c(C(=O)N3CCNC(=O)C3)nc12 | 15 |  |
| NC(=O)c1cccc2[nH]c(C(=O)N3CCNC(=O)C3)nc12 | 29 |  |
| NC(=O)c1cccc2[nH]c(C(=O)N3CCC(NC4CCNCC4)CC3)nc12 | 316 |  |
| CCC(CC)N1CCC(NC(=O)c2nc3c(C(N)=O)cc(F)cc3[nH]2)CC1 | 30 |  |
| NC(=O)c1cccc2[nH]c(C(=O)NC3CCN(CC4CC4)CC3)nc12 | 108 | IC50 [3]: 130 nM; Ratio IC50 (Homo sapiens): < 10; PF50 [4]: 3.53 |

| Structure (SMILES) | IC50 [2] [nM] | further results |
| --- | --- | --- |
| NC(=O)c1cccc2[nH]c(C(=O)NC3CN4CCC3CC4)nc12 (configuration not stated) | > 100 |  |
| CC(C)(C)OC(=O)N1CCC(NC(=O)c2nc3c(C(N)=O)cccc3[nH]2)C1 (configuration not stated) |  | IC50 [1]: 1810 nM |
| CCC(CC)N1CCC(NC(=O)c2nc3c(C(N)=O)cccc3[nH]2)CC1 | 302 |  |
| CC(C)CN1CCC(NC(=O)c2nc3c(C(N)=O)cccc3[nH]2)CC1 | 92 |  |
| NC(=O)c1cccc2[nH]c(C(=O)NC3CCNCC3)nc12 | 101 | Ratio IC50 (Homo sapiens): < 10; PF50 [4]: 1.75 |
| NC(=O)c1cc(F)cc2[nH]c(C(=O)N3CCC(N)CC3)nc12 | 2.76 | IC50 [3]: 24 nM; Ratio IC50 (Homo sapiens): < 10; PF50 [4]: 0.98 |
| NC(=O)c1cccc2[nH]c(C(=O)NC3CCN(C4CCNCC4)CC3)nc12 | 316 |  |
| CC(C)(C)OC(=O)NC1CCN(C(=O)c2nc3c(C(N)=O)cccc3[nH]2)CC1 | 968 |  |
| CC(C)(C)OC(=O)N1CCCC(NC(=O)c2nc3c(C(N)=O)cccc3[nH]2)C1 (configuration not stated) |  | IC50 [1]: 1150 nM |
| NC(=O)c1cccc2[nH]c(C(=O)NC3CCCN(C4CCNCC4)C3)nc12 (configuration not stated) |  | IC50 [1]: 793 nM |
| CC(C)(C)OC(=O)NC1CCN(C(=O)c2nc3c(C(N)=O)cccc3[nH]2)C1 (configuration not stated) | 857 |  |
| CCC(=O)NC1CCN(C(=O)c2nc3c(C(N)=O)cccc3[nH]2)C1 (configuration not stated) | 83 |  |
| CC(C)(C)OC(=O)NC1CCN(C(=O)c2nc3c(C(N)=O)cc(F)cc3[nH]2)C1 (configuration not stated) | > 100 |  |
| CC(C)(C)CN1CCC(NC(=O)c2nc3c(C(N)=O)cccc3[nH]2)CC1 | 41 |  |
| CCCN1CCC(NC(=O)c2nc3c(C(N)=O)cccc3[nH]2)CC1 | 49 |  |
| CC[C@H]1CN(C(=O)c2nc3c(C(N)=O)cccc3[nH]2)CCN1 | 19 |  |
| CC(C)CN1CCN(C(=O)c2nc3c(C(N)=O)cccc3[nH]2)CC1 | 81 |  |
| Cn1nnc2c(C(N)=O)ncn2c1=O [TEMOZOLOMIDE] |  | Activity (MX1 [5]): 1.57 g; T/C (MX1 [6]): 38%; inhibition in vivo at 50 mg/kg (MX1 [6]; Mus musculus, MX1, po, read-out: TGI): 62%; Activity (Mus musculus): 0.02 g |
| NC(=O)c1cc(F)cc2[nH]c(C(=O)N3CCC(NC4CCCCC4)CC3)nc12 | 7.54 | IC50 [3]: 34 nM; Ratio IC50 (Homo sapiens): < 10; PF50 [4]: 0.71 |

Reference: ChEMBL document CHEMBL4028811, “Discovery of 2-substituted 1H-benzo[d]immidazole-4-carboxamide derivatives as novel poly(ADP-ribose)polymerase-1 inhibitors with in vivo anti-tumor activity” (Eur J Med Chem, 2017)
